Assay results from ChEMBL document CHEMBL4145607, “Tamarixetin Exhibits Anti-inflammatory Activity and Prevents Bacterial Sepsis by Increasing IL-10 Production” (J Nat Prod, 2018).
Active and inactive are the calls of the source.

Tests used:
Mus musculus [1] = assay: Antiseptic activity in Balb/c mouse model of Escherichia coli K1 infection-induced sepsis assessed as reduction in serum endotoxin level at 50 mg/kg, ip pretreated for 1 hr followed by Escherichia coli K1 infection measured after 12 hrs by chromogenic assay; format: functional, organism-based
Method in brief: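 BALB/c mice dosed i.p. 1 h before i.p. E. coli K1 (1 × 10^6 CFU per mouse), sera taken at 12 h. Serum diluted 10-fold in endotoxin-free PBS, LAL chromogenic end-point assay; background subtracted, quantified against E. coli endotoxin standard, reported as EU·mL−1.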

BMDC = assay: Inhibition of LPS-induced immune response in C57BL/6 mouse BMDC assessed as increase in IL10 secretion at 25 uM pretreated for 30 mins followed by LPS-challenge measured after 6 hrs by ELISA; format: functional, cell-based
Method in brief: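 Bone marrow from 6-week-old female C57BL/6 mice, RBC-lysed, cultured in RPMI-1640/10% FBS with 10 ng·mL−1 rmGM-CSF, 37 °C, 5% CO2; medium refreshed days 3 and 5. DCs pretreated 30 min with compound, then LPS 50 ng·mL−1 for 6 h; supernatant IL-10 by sandwich ELISA; means ± SEM.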

Mus musculus [2] = assay: Antiseptic activity in Balb/c mouse model of Escherichia coli K1 infection-induced sepsis assessed as increase in survival rate at 1 mg/kg, ip pretreated for 1 hr followed by Escherichia coli K1 infection measured over 72 hrs relative to control; format: functional
Method in brief: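 BALB/c mice dosed i.p. 1 h before i.p. E. coli K1 strain RS218 (O18:K1:H7) challenge, 1 × 10^7 CFU per mouse, diluted in LB broth; n = 10; survival monitored over 72 h.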

Mus musculus [3] = assay: Antiseptic activity in Balb/c mouse model of Escherichia coli K1 infection-induced sepsis assessed as reduction in bacterial count in lungs at 50 mg/kg, ip pretreated for 1 hr followed by Escherichia coli K1 infection measured after 12 hrs; format: functional, organism-based
Method in brief: (§1)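 BALB/c mice dosed i.p. 1 h before i.p. E. coli K1 (1 × 10^6 CFU per mouse); killed at 12 h. Lungs and kidneys removed aseptically into 1 mL sterile PBS, homogenised on ice, diluted 1:1000 in PBS, 10 μL plated on LB agar, 24 h at 37 °C, colonies counted.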

Mus musculus [4] = assay: Antiseptic activity in Balb/c mouse model of Escherichia coli K1 infection-induced sepsis assessed as reduction in bacterial count in kidneys at 50 mg/kg, ip pretreated for 1 hr followed by Escherichia coli K1 infection measured after 12 hrs; format: functional, organism-based; method in brief: as §1

O=c1c(O)c(-c2ccc(O)c(O)c2)oc2cc(O)cc(O)c12
inactive: Activity (Mus musculus [1]) | inhibition (BMDC) | Activity (Mus musculus [2]) | Activity (Mus musculus [3]) | Activity (Mus musculus [4])
